Assay outcomes (PubChem BioAssay)
STAT3 blocker: inhibitors of IL-6 induced STAT3 signaling; U3A cells, IL-6 STAT3-luciferase reporter, luminescence; host cell line lacks STAT1; inhibition, % at 5.5 µM; 190,000 compounds, 0.89% hits;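 active means inhibition above the mean inhibition across all screened compounds plus 3 SD, cut at about 44% in these data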;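 further: 0% = DMSO only wells and 100% = 100 µM nifuroxazide control wells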
NF-kB expr up: compounds increasing NF-kB expression in human neuronal cells; fold change at 12.5 µM; NF-kB reporter expression; hits give high values; 190,000 compounds, 1.6% hits; in the data active means fold change above about 3.3
STAT3 activator: STAT3 signaling activation. U3A cells, IL-6 STAT3-luciferase reporter, luminescence; 100% = signal with IL-6 EC80 alone. activation (% of control), % at 5.6 µM. 190,000 compounds, 0.91% hits;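 active means activation above the screen-wide mean of compound activation plus 3 SD, cut at about 130% in these data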;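 further: 0% = background luminescence of wells with medium and substrate only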
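Detection: reporter luminescence signal / Assay system: STAT1-lacking human U3A cells, STAT3 luciferase reporter / Incubation: compound pre-incubation 1 h before IL-6, then 6 h stimulation at 37 °C / Control set: IL-6-only high control / Read-out: % activation relative to IL-6 control / Probe or stimulus: Interleukin-6, 33 ng/mL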
STAT1 blocker: inhibitors of IFN-gamma induced STAT1 signaling | 200,000 compounds, 0.35% hits | AID 920 | NIH 3T3 STAT1-luciferase reporter, luminescence | inhibition, % at 5.5 µM;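 active means inhibition above a set limit, the mean inhibition across all tested compounds plus 3 SD, cut at about 34% in these data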;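 further: 0% = IFN-gamma with DMSO and 100% = IFN-gamma with 300 µM nifuroxazide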
APP 5'UTR act: APP 5'UTR luciferase reporter activation; activation, % at 2 µM; SH-SY5Y APP 5'UTR luciferase reporter, luminescence; zero percent = DMSO vehicle wells; 190,000 compounds, 1% hits; AID 1276;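 active means activation above a set limit, based on mean plus 3 SD of controls, cut at about 140% in these data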
STAT1 act: STAT1 signaling activation. AID 932. activation (% of control), % at 5.5 µM. 200,000 compounds, 2.6% hits. NIH 3T3 STAT1-luciferase reporter, IFN-gamma, luminescence; 100% = IFN-gamma alone, no compound;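 active means activation above the screen-wide mean activation plus 3 SD, cut at about 130% in these data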;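 further: raw ratio to IFN-gamma control signal so 100% means no change and 0% no light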
* = called active by the depositor; . = no result shown. Only some compounds are listed: those with a hit (about 4.9% of all), similar ones and a draw of the others.

SMILES	STAT3 blocker	NF-kB expr up	STAT3 activator	STAT1 blocker	APP 5'UTR act	STAT1 act
CN(C)S(=O)(=O)N1CCN(c2ccc([N+](=O)[O-])c(N3CCOCC3)c2)CC1	-44	1.2	136*	-2	6	100
Cc1cc(C(F)(F)F)nc(NCc2cccnc2)n1	-8	0.97	106	-5	-5	105
Clc1ccc(-n2cc(COCc3ccccc3)nn2)cc1	43	4.1*	68	4	170*	97
O=C(CSc1ccc(-c2ccccn2)nn1)N1CCCC1	6	2.2	105	-8	-6	106
Cc1cc(N(CCO)CCO)ccc1N=Nc1cc(F)ccc1F	-18	1.1	123	-37	19	133*
CN(C)c1ccc(C(=O)/C=C/c2ccc(Br)cc2)cc1	-5	1.1	104	-24	17	122
CSc1ccc(Cl)c(C(=O)Nc2ccc(Cl)cn2)c1	24	1.2	82	6	-24	92
Cc1cc(C(=O)CSc2nncn2C)c(C)n1-c1ccccc1	37	4.2*	72	4	122	96
CCOc1cccc(NC(=O)Cc2cccs2)c1	-3	1	106	7	-3	92
CC1CC(C)CN(c2ccc([N+](=O)[O-])nc2)C1 (configuration not stated)	25	.	82	-15	19	112
COC(=O)CN1C(c2ccccc2)=Nc2ccc(Cl)cc2C1c1ccccc1 (configuration not stated)	1	1.1	105	9	9	92
Cc1ccc(NC(=O)C2Cc3ccccc3C(=O)O2)cc1 (configuration not stated)	13	1.7	92	-39	52	135*
Cc1ccc(CSCc2nc3ccccc3[nH]2)cc1	11	1.4	98	-4	16	102
Oc1ccc(Br)cc1-c1cc(-c2ccccc2F)[nH]n1	-34	1.4	134*	1	17	99
N#CC1=C(N)N(c2ccc(Oc3ccccc3)cc2)C(=O)C1	27	1.6	81	-6	8	105
COc1ccc2oc(=Nc3cccc(F)c3)c(C(N)=O)cc2c1	12	1.2	92	-28	7	123
Brc1ccc(-c2csc(N/N=C/c3ccco3)n2)cc1	10	1	93	-14	41	112
COCCNc1c(-c2ccc(OC)c(OC)c2)nc2ccc(Cl)cn12	24	0.87	83	5	2	94
Cc1ccc(OCC(=O)Nc2ccc(F)cc2)c([N+](=O)[O-])n1	4	1.2	99	-46	68	142*
CCCCCC(=O)N/N=C(\C)c1ccc(Cl)cc1	3	1.1	107	3	-4	97
Cc1ccc(/C=N/NC(=O)c2c[nH]c3ccccc23)s1	-18	3.1	119	-51	78	146*
CC(=O)Nc1ccc(NC(=O)CCSCCc2ccccn2)cc1	3	1.1	103	5	-4	95
c1ccc(-c2nc3ccccc3o2)nc1	6	1.4	98	-28	48	126
Cc1cc2nc3c(c(C(F)(F)F)n2n1)CCCC3	1	1.1	106	3	8	97
CCOC(=O)c1oc2ccc(/C=N/O)c(Cl)c2c1C	16	2.1	89	-37	49	132*
SMILES	STAT3 blocker	NF-kB expr up	STAT3 activator	STAT1 blocker	APP 5'UTR act	STAT1 act
O=S(=O)(c1ccccc1)N1CCN(c2cc(-c3ccccc3)nc3ncnn23)CC1	16	0.6	93	32	-4	72
CCOC(=O)Cn1c(-c2ccccc2)nc2ccccc2c1=O	13	1.2	96	-32	20	129*
Cn1c(CNc2ccccc2)nc2ccccc21	-12	2.9	111	-36	79	132*
C/C(=N/NC(=O)c1ccc2c(c1)OCO2)c1ccc(Br)s1	6	1.5	97	-41	81	136*
CCCCNC(=O)c1onc(CSc2ccccc2CC)c1C(=O)O	120*	1	7	3	7	97
Cc1c(Cl)cccc1NC(=O)c1cc(-c2ccccc2O)n[nH]1	10	1.6	92	-7	70	106
Cc1ccc(-n2[nH]c(C)c(/C=N/Nc3ccc([N+](=O)[O-])cc3[N+](=O)[O-])c2=O)cc1C	14	0.77	87	17	-26	84
COc1cc(/C=N/Nc2ccccc2[N+](=O)[O-])ccc1OC(=O)c1ccccc1F	-10	1.7	111	-8	193*	107
CCOC(=O)c1c(-c2ccccc2)cn2c(C)cc(C)nc12	15	1.1	91	-46	100	138*
O=C(NNC(=O)C1CCN(c2ncccn2)CC1)c1ccc(Cl)cc1	6	1.4	101	-8	23	106
Cc1ccc(C(=O)CSc2nnc(N)s2)c(C)c1	8	1.8	101	-40	67	137*
Cc1ccc(/C=C2\Sc3ccccc3C2=O)s1	-8	5.5*	117	8	28	93
Brc1ccc2nc(N3CCN(c4ccccc4)CC3)sc2c1	9	2	97	-36	132	129*
C/C(=N\NC(=O)c1nn(C)c(C)c1Br)c1ccc(NC(=O)c2ccc(C)s2)cc1	5	1.3	99	-38	120	133*
COc1ccc(-c2[nH]ncc2CN2CCCOc3c(cccc3OC)C2)c(OC)c1	5	.	100	7	-6	92
CC(O)CNc1ccc(-c2nn(C)c(=O)c3ccccc23)cc1[N+](=O)[O-] (configuration not stated)	16	0.96	90	7	12	91
O=C(CCCN1C(=O)CCC1=O)Nc1ccc2c(c1)OCO2	10	1.3	95	1	15	99
CN=c1scc(C)n1/N=C/c1ccc(O)cc1O	61*	3.8*	52	56*	156*	49
COc1cc(/C=N/NC(=O)C2CCN(CC(O)COCc3ccccc3)CC2)ccc1O (configuration not stated)	-2	1.1	108	-13	5	110
O=C(NCCc1ccc(Cl)cc1)c1n[nH]c2ccccc12	21	1.2	89	-18	17	116
Cc1cccc(-c2nsc(SCC(=O)Nc3nccs3)n2)c1	0	1.4	103	-2	19	102
Cc1cc(N2CCCCC2)n2ncc(-c3ccc(Cl)cc3)c2n1	-22	1.1	121	-43	38	139*
O=C(/C=C/c1ccco1)Nc1nc(-c2ccccn2)cs1	-18	0.76	114	-31	14	129*
Cc1ccc(C2=NN(CCC(=O)NCc3ccc4c(c3)OCO4)C(=O)CC2)cc1	-11	0.9	107	-5	-12	105
CN(C)c1oc(-c2ccc(Cl)cc2)nc1S(=O)(=O)c1ccccc1	13	0.97	92	-34	-13	131*
O=C1C2C3C=CC(C3)C2C(=O)N1CCN1CCN(Cc2ccc([N+](=O)[O-])cc2)CC1 (configuration not stated)	12	0.88	93	1	6	98
